HCT116 PTEN-null: growth suppression of PTEN-null HCT116, primary screen, cell-based, CellTiter-Glo. AID 827, 2007. viability, % at 10 µM. 140,000 tested, 1.2% active. HCT116 PTEN-null viability, 60 h; hits give low values;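 active means viability at or below a set limit, 4 SD under the median of all tested compounds, cut at about 3.7% in these data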;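 further: PTEN knockout HCT116 line with beta catenin targeted HCT116 as companion control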
bCat KO growth: primary screen for growth suppressors in beta-catenin knockout HCT116 cells (colon tumor, human). HCT116 beta-catenin knockout viability, CellTiter-Glo, 60 h; hits give low values. viability, % at 10 µM. 140,000 tested, 1.5% active. AID 818, 2007;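 active means viability at or under a set limit, the compound median less 4 SD, cut at about 6% in these data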;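 further: 0% = Hyamine 1622 control at 20 µM and 100% = untreated cell control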
HUVEC inhibit: inhibitors of HUVEC proliferation, primary screen, cell-based, 384-well; AID 648, 2007; CellTiter-Glo luminescence, 72 h; hits give low values; 86,000 tested, 1.1% active; viability, % at 10 µM (by protocol);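 active means viability at or below 30%; inactive means viability above 30%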;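 further: 100% = median luminescence of DMSO-only cell control wells on each plate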
Fibroblast inh: antiproliferative effect on LL 47 fibroblasts – human, LL 47 cells, CellTiter-Glo luminescence, primary screen; LL 47 human lung fibroblast viability, ATP luminescence; hits give low values; viability, % at 10 µM; 85,000 tested, 1.1% active;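 active means viability at or below 50% in the single dose screen; inactive means viability above 50%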;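 further: compound exposure lasted 72 h before the ATP readout; 100% = median luminescence of untreated cell-only wells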
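material = human LL 47 lung fibroblast cells | dosing = compounds added from tenfold dosing solution, 0.1% DMSO final | timing = overnight cell rest, 72 h compound treatment at 37 °C | measured by = CellTiter-Glo luminescence measuring cellular ATP | evaluation = % viability versus median cells-only luminescence | control set = cell-only wells, no compound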
PTK2B oligo ant: antagonists of Pyk2 self-association, primary screen, Q293 cells, FERM NanoBiT luminescence, HTS; hits give low values; z-score (the deposit names both 25 µM and 10 µM); AID 1347419, 2020; 99,000 tested, 0.83% active;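 active means Z-score of -3 or lower, scaled per plate to the spread of control and sample wells; inactive means z-score above -3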;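 further: negative z-score means lost luminescence so less FERM oligomerization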
Target sequence (Q14289 whole entry, looked up): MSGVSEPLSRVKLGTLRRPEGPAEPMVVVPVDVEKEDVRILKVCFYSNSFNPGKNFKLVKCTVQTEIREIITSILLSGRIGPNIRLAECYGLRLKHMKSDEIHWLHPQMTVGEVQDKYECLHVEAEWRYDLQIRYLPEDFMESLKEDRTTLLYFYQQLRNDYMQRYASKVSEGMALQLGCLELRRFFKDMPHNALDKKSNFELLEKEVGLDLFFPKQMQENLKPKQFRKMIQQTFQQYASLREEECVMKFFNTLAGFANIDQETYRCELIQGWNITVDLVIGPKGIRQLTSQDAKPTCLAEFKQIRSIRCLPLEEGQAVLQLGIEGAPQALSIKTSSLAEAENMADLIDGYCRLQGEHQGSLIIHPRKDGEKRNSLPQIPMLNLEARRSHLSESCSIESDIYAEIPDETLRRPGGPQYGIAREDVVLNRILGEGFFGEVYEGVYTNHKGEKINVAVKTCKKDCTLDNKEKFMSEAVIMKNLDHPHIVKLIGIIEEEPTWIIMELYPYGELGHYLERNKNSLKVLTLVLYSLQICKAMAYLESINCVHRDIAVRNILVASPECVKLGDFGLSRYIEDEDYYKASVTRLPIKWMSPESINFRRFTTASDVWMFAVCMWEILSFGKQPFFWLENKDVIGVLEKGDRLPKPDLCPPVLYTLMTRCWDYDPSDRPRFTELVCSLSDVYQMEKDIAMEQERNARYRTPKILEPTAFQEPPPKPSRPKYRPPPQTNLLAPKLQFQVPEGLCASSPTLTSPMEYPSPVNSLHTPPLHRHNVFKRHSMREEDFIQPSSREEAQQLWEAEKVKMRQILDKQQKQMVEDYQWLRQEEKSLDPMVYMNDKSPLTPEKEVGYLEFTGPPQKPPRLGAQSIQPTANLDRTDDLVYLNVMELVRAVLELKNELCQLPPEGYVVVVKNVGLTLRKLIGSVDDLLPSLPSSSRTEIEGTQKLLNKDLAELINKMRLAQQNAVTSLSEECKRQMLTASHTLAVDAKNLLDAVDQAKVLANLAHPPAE
H69AR inhibit: proliferation blockers of H69AR lung cancer cells, primary screen, cell-based, human, 86K library. H69AR lung tumor viability, ATP luminescence, 72 h; hits give low values. viability, % at 10 µM. 85,000 tested, 6% active;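 active means viability at or below 40%; inactive means viability above 40%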;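 further: multidrug resistant small cell line overexpressing MRP-1 efflux transporter; 100% = mean luminescence of untreated control wells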
An asterisk follows results filed as active; . = no result shown. Many of the other results were omitted from the sample, so hits are more common in it than they were.

SMILES	HCT116 PTEN-null	bCat KO growth	HUVEC inhibit	Fibroblast inh	PTK2B oligo ant	H69AR inhibit
Cn1c(SCC(=O)N/N=C/c2ccc([N+](=O)[O-])s2)nnc1-c1ccc(Cl)cc1	1.6*	1.9*	.	.	.	.
CCCn1nnc(NC(=S)NC(=O)CC)n1	95	102	.	.	0.26	.
N#C/C(=C/c1ccc(N2CCOCC2)o1)c1ccc(Br)cc1	58	31	.	.	-0.12	.
COC(=O)COc1ccc(S(=O)(=O)Nc2ccc3c(c2)OCCO3)cc1Cl	103	99	28*	24*	-0.25	83
COc1cc(/C=C(\C#N)c2ccccn2)ccc1OCc1ccc(Cl)cc1	88	88	.	.	-0.82	.
CCc1ccc(-c2nc(CN3CCC(C(=O)NCCc4ccc(OC)c(OC)c4)CC3)c(C)o2)cc1	15	2.0*	55	90	0.29	69
Cc1cccc(CC(=O)Nc2cc(C)c3c(=O)oc4ccccc4c3n2)c1	87	85	62	87	.	12*
Cc1ccc2ccc(C(Nc3ccccn3)c3ccccc3)c(O)c2n1 (stereo not drawn)	63	60	81	75	.	28*
CCCN(CCC)C(=O)CC(c1ccccc1)c1cc(Br)ccc1O (stereo not drawn)	72	84	66	80	-2.6	3.5*
CN(Cc1ccc(O)cc1)C1CCCCC1	97	85	101	.	0.24	30*
CCN(CC)c1ccc(NC(=O)c2ccccc2F)cc1	31	33	47	71	-0.01	26*
COc1ccc(C(=O)NN/C(C)=C/C(=O)C(F)(F)C(F)(F)C(F)(F)F)cc1	29	23	.	.	.	.
O=C(Nc1ccc(Cl)cc1)c1cnc(-c2ccccc2)nc1-c1ccccc1	2.7*	0.9*	.	.	-0.61	.
Oc1cccc(-c2nc3c4c(ncn3n2)-c2ccccc2CC42CCCC2)c1	2.4*	10	.	.	-3.1*	.
CCc1nnc(NC(=O)c2cccc(C(=O)Nc3nnc(CC)s3)n2)s1	2.2*	5.0*	3.7*	4.8*	.	3.7*
CC(=O)c1c(C)[nH]c(C(=O)CSc2nnc(-c3ccccc3)n2Cc2ccc3c(c2)OCO3)c1C	100	111	13*	82	0.58	20*
O=S1(=O)c2ccccc2N=NN1Cc1cc(Cl)cc(Cl)c1	80	71	78	47*	.	1.2*
C=C1C(O)C[C@H]2C(=C)CCC3[C@H](OC(=O)[C@]3(O)CO)[C@@H]12 (stereo partly drawn)	0.5*	0.7*	.	.	.	.
COCCNC(=O)c1ccc2c(c1)NC(=O)CS2	87	93	93	96	-0.1	92
N/C(=N\OC(=O)/C=C/c1ccccc1)c1ccccc1	99	93	83	105	0.62	39*
CCNC(=O)C1CC(=O)N(Cc2ccc3c(c2)OCO3)C(=Nc2ccc(F)cc2)S1 (stereo not drawn)	64	62	83	81	-0.41	80
COc1ccc(C(=O)NC(NC(=S)Nc2ccc(S(N)(=O)=O)cc2)C(Cl)(Cl)Cl)cc1 (stereo not drawn)	72	72	.	.	-0.59	.
CCCOc1ccc(C2/C(=C(\O)c3c(C)[nH]c(C(=O)OC)c3C)C(=O)C(=O)N2CCN(C)C)cc1 (stereo not drawn)	78	81	104	105	1	94
O=C(NN1CCOCC1)c1cc(-c2ccc(Cl)c(Cl)c2)nc2ccccc12	82	86	.	.	0.83	.
O=C(NCc1ccc2c(c1)OCO2)C1CC(=O)N(c2ccc(O)cc2)C1 (stereo not drawn)	104	102	88	97	0.5	109
SMILES	HCT116 PTEN-null	bCat KO growth	HUVEC inhibit	Fibroblast inh	PTK2B oligo ant	H69AR inhibit
O=S(=O)(/N=C(/Sc1ccccc1)c1ccccc1)c1ccccc1	90	94	66	50	-0.41	26*
CCc1nnc(NC(=O)CCC(=O)NCCc2ccc(OC)c(OC)c2)s1	90	96	.	.	.	.
COc1ccc(C(CC(=O)NCc2ccco2)c2ccc(F)cc2)cc1 (stereo not drawn)	83	86	92	91	-1.4	97
CCOC(=O)N1CCN(Cc2nc3c(c(=O)[nH]c(=O)n3C)n2Cc2cc(C)ccc2C)CC1	85	87	109	102	1	85
COC(=O)C1=C(C)N(CCc2cc(OC)c(OC)c(OC)c2)C(=O)N[C@H]1c1ccc(Br)cc1	76	91	.	.	.	.
N#CC1=C(N)c2ccccc2CC12CCCCC2	87	91	79	93	-0.37	86
N#CC1=C(SCC(=O)c2ccccc2)NC2=C(C(=O)CCC2)C1c1ccco1 (stereo not drawn)	9	12	44	64	-0.67	16*
O=C(CCSc1nc(-c2ccco2)cc(C(F)(F)F)n1)Nc1ccc2c(c1)OCO2	88	80	66	103	0.24	66
CCOc1ccc(NC(=O)Nc2cc(C)ccc2F)cc1	66	68	85	81	-1	90
O=c1[nH]c2cc3c(cc2cc1C(c1nnnn1CC1CCCO1)N1CCCCCC1)OCCO3 (stereo not drawn)	96	93	95	96	2.4	68
Cc1cc(=O)oc2ccc(OCC(=O)N3CCC(C)CC3)cc12	114	106	102	94	1.2	82
O=C(Nc1nnc(-c2ccccc2Cl)o1)c1cccnc1	88	90	83	98	1.4	72
N#Cc1ccc(-c2csc(NNC(=O)c3ccc(Br)cc3)n2)cc1	4	2.8*	.	.	-0.56	.
Cc1cccc(C)c1C(=NCCCN(C)C)c1ccccc1	80	85	.	.	.	.
CCc1nnc(NC(=O)c2ccc(S(=O)(=O)N(CC(C)C)CC(C)C)cc2)o1	18	23	47	57	-2.7	25*
COc1ccc(NC(=O)CCNS(=O)(=O)c2ccc3c(c2)c(=O)n(C)c(=O)n3C)c(OC)c1	100	85	95	104	.	83
CCOC(=O)C1=C(c2ccccc2)Nc2ncnn2C1c1cc(OC)cc(OC)c1OC (stereo not drawn)	101	104	96	96	-0.44	87
Cc1ccccc1/C(N)=N/O	101	84	.	.	.	.
Clc1ccc(C2=Nn3c(nnc3-c3n[nH]c4c3CCC4)SC2)cc1	17	16	57	53	-2	15*
Brc1ccc(C2=Nn3c(nnc3-c3n[nH]c4c3CCC4)SC2)cc1	15	19	48	41*	-1.4	20*
COc1ccc(-c2[nH]ncc2-c2ccc3c(c2)OCCO3)c(O)c1	80	86	.	.	-2.2	.
Cc1ccc(S(=O)(=O)O/N=C2\CCCc3ccccc32)cc1	99	88	90	100	0.49	101
Cc1ccc(CN(CC(=O)NC2CCCC2)C(=O)CSc2nnc(COc3ccccc3)o2)cc1	83	91	48	86	0.91	16*
COC(=O)c1[nH]c2cc(C)ccc2c1NC(=O)CN1CCN(C(=O)c2ccco2)CC1	90	86	84	87	1	62
COc1ccc(C(=O)c2c(C(F)(F)F)oc3c2C(=O)c2ccccc2C3=O)cc1OC	1.9*	1.3*	4.7*	2.4*	-2.4	1.6*
